Assay results from ChEMBL document CHEMBL1932969, “Acyl derivatives of boswellic acids as inhibitors of NF-κB and STATs” (Bioorg Med Chem Lett, 2012).
Activity calls are given as the source filed them. No cut-off for these calls is given here.

Experiments:
PC-3 = experiment: Anticancer activity against human PC3 cells assessed as growth inhibition at 50 uM after 48 hrs by SRB assay; format: functional; settings: PC-3, 48 h, read-out: GI
Method in brief: (§1)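 Cells exposed to test compounds at 50 µM for 48 h. Read-out is percent growth inhibition, with SEM given. 5-Fluorouracil and adriamycin serve as reference agents.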

HL-60 [1] = experiment: Anticancer activity against human HL60 cells after 48 hrs by MTT assay; format: functional, cell-based; settings: HL-60, 48 h
Method in brief: (§2)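 Cell proliferation measured by MTT. Cells are incubated with each analog for 48 h at the indicated concentrations, then MTT reduction is read as an index of viability. OD of the untreated control is taken as 100% viability, and IC50 is derived from this.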

[2] = Cytotoxicity against human HGF cells after 48 hrs by MTT assay; format: cell-based; method in brief: as §2
HL-60 [3] = experiment: Induction of autophagy in p53-deficient human HL60 cells at 50 uM after 6 hrs by acridine orange staining; format: functional, cell-based
Method in brief: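 Autophagy scored by flow cytometry of HL-60 cells stained with acridine orange after 6 h exposure.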

[4] = biological target: Transcription factor p65 (Homo sapiens) (UniProt Q04206); experiment: Inhibition of NF-kappaB p65 subunit protein expression in p53-deficient human HL60 cells at 50 uM after 6 hrs by Western blot analysis; format: cell-based; settings: HL-60
Sequence of Transcription factor p65 (Homo sapiens) (Q04206 whole entry): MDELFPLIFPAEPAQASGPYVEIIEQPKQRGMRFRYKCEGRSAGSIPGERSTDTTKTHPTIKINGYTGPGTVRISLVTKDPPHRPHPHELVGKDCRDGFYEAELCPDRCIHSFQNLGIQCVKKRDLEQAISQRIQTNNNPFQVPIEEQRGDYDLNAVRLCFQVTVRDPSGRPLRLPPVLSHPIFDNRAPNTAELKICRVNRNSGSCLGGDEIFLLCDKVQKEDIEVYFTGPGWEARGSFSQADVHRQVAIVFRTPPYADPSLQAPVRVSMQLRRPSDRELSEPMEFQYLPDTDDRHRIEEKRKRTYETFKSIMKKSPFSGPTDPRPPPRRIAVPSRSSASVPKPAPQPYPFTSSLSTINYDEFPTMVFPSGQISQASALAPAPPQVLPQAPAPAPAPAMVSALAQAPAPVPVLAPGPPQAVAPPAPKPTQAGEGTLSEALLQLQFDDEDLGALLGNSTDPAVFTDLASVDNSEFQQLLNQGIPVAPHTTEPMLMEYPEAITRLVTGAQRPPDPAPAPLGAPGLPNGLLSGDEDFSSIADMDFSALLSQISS
Method in brief: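 HL-60 cells treated with or without compound (20 and 50 µM) for 6 h. Total cell lysates (70 µg protein) are run on 10% SDS–PAGE and immunoblotted for NF-κB p50 and p65.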

HL-60 [5] = experiment: Inhibition of STAT3alpha protein expression in p53-deficient human HL60 cells at 20 to 50 uM after 6 hrs by Western blot analysis; format: cell-based
[6] = biological target: T1, Signal transducer and activator of transcription 5A (Homo sapiens) (UniProt P42229); experiment: Inhibition of STAT5 protein expression in p53-deficient human HL60 cells at 20 to 50 uM after 6 hrs by Western blot analysis; format: cell-based; settings: HL-60
T1 sequence (whole entry): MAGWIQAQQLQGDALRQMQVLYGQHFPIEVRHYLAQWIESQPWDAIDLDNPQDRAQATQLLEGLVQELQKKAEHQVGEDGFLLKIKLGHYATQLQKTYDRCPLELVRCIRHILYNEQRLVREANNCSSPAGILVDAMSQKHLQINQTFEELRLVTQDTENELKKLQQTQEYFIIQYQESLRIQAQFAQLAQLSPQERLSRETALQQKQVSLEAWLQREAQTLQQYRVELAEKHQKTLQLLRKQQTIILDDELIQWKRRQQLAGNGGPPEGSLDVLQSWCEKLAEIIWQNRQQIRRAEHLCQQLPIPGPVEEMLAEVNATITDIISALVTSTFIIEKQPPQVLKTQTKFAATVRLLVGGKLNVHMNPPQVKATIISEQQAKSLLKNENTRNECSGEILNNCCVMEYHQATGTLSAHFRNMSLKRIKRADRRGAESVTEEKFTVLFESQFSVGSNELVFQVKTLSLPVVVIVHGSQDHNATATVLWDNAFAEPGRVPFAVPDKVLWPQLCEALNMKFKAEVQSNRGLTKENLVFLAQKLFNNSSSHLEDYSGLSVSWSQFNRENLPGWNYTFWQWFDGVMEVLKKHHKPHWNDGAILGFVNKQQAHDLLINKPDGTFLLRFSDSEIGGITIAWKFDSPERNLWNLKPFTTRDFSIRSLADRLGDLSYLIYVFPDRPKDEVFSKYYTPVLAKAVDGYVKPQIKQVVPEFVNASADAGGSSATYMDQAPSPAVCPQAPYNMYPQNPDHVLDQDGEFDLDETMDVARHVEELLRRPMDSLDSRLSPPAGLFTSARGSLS

[7] = biological target: T2, Signal transducer and activator of transcription 6 (Homo sapiens) (UniProt P42226); experiment: Inhibition of STAT6 protein expression in p53-deficient human HL60 cells at 20 to 50 uM after 6 hrs by Western blot analysis; format: cell-based; settings: HL-60
T2 sequence (whole entry): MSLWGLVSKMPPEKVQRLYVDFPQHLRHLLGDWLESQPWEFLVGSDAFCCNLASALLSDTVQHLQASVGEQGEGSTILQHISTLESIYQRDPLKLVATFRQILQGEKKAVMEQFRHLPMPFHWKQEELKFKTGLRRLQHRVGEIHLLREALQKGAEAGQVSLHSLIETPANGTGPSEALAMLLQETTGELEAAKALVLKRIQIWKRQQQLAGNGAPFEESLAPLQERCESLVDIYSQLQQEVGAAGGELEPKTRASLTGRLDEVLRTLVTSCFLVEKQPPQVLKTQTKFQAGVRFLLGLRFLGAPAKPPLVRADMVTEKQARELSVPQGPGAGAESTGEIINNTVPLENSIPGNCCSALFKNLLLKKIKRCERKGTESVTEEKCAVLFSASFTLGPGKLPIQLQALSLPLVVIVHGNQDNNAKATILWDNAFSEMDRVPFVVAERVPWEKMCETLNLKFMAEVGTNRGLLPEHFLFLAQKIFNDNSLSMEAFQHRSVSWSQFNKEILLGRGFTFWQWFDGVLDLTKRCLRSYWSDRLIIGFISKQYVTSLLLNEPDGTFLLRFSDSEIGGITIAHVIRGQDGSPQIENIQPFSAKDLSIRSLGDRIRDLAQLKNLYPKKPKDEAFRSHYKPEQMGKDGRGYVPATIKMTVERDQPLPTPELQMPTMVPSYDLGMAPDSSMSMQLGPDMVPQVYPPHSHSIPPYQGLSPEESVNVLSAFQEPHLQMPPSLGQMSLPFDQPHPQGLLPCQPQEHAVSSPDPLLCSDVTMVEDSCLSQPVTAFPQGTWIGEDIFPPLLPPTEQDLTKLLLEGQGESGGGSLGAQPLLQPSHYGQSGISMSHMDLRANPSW

[8] = biological target: Signal transducer and activator of transcription 3 (Homo sapiens) (UniProt P40763); experiment: Inhibition of STAT3 Thr705 phosphorylation in p53-deficient human HL60 cells at 20 to 50 uM after 6 hrs by Western blot analysis; format: cell-based; settings: HL-60
Sequence of Signal transducer and activator of transcription 3 (Homo sapiens) (P40763 whole entry): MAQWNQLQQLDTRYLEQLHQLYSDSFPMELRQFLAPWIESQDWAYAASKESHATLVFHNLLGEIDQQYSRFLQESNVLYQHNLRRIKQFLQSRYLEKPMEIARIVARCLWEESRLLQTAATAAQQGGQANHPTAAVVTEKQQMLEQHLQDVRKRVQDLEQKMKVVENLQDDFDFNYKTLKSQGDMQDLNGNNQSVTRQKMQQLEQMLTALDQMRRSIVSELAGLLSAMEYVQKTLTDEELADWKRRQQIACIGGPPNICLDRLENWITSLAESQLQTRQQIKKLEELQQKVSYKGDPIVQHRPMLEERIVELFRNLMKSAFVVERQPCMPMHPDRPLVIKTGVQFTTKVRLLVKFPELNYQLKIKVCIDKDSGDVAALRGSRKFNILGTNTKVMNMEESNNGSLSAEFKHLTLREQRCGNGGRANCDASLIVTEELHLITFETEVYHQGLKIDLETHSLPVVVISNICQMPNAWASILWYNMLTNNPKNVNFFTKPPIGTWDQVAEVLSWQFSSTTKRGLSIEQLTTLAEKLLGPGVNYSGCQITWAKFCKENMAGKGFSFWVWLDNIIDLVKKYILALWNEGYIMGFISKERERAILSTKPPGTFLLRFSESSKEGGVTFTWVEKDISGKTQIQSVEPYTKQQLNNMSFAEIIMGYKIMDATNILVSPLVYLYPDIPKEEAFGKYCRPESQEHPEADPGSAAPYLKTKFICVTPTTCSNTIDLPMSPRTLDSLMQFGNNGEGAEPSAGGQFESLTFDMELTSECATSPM

[9] = biological target: T1, Signal transducer and activator of transcription 5A (Homo sapiens); experiment: Inhibition of STAT5 Tyr694/699 phosphorylation in p53-deficient human HL60 cells at 20 to 50 uM after 6 hrs by Western blot analysis; format: cell-based; settings: HL-60
HT-29 = experiment: Anticancer activity against human HT-29 cells assessed as growth inhibition at 50 uM after 48 hrs by SRB assay; format: functional; settings: HT-29, 48 h, read-out: GI; method in brief: as §1
SW-620 = experiment: Anticancer activity against human SW620 cells assessed as growth inhibition at 50 uM after 48 hrs by SRB assay; format: functional; settings: SW-620, 48 h, read-out: GI; method in brief: as §1
COLO 205 = experiment: Anticancer activity against human COLO205 cells assessed as growth inhibition at 50 uM after 48 hrs by SRB assay; format: functional; settings: COLO 205, 48 h, read-out: GI; method in brief: as §1
HEp-2 = experiment: Anticancer activity against human Hep2 cells assessed as growth inhibition at 50 uM after 48 hrs by SRB assay; format: functional; settings: HEp-2, 48 h, read-out: GI; method in brief: as §1

- IC50 (HL-60 [1]): 11 µM
- inhibition [4]: 90%
- inhibition [6]: Active
- inhibition [7]: Active
- inhibition [8]: Active
- inhibition [9]: Active
Structure (SMILES): CCCC(=O)O[C@@H]1CC[C@@]2(C)[C@@H](CC[C@]3(C)[C@@H]2C(=O)C=C2[C@@H]4[C@@H](C)[C@H](C)CC[C@]4(C)CC[C@]23C)[C@@]1(C)C(=O)O
- inhibition of growth at 50 µM (PC-3): 96%
- IC50 [2]: 80 µM
- Activity (HL-60 [3]): inactive
- inhibition (HL-60 [5]): Active
- inhibition of growth at 50 µM (HT-29): 96%
- inhibition of growth at 50 µM (SW-620): 97%
- inhibition of growth at 50 µM (COLO 205): 94%
- inhibition of growth at 50 µM (HEp-2): 98%
